Assays:
[1] = biological target: T1, Alpha-1A adrenergic receptor (Cavia porcellus) (UniProt Q9WU25); assay: Inverse agonist activity at alpha1A adrenoceptor in guinea pig thoracic aorta assessed as inhibition of ca2+-induced IRT at 10 nM after 30 mins; assay type: functional, tissue-based
T1 sequence (whole entry): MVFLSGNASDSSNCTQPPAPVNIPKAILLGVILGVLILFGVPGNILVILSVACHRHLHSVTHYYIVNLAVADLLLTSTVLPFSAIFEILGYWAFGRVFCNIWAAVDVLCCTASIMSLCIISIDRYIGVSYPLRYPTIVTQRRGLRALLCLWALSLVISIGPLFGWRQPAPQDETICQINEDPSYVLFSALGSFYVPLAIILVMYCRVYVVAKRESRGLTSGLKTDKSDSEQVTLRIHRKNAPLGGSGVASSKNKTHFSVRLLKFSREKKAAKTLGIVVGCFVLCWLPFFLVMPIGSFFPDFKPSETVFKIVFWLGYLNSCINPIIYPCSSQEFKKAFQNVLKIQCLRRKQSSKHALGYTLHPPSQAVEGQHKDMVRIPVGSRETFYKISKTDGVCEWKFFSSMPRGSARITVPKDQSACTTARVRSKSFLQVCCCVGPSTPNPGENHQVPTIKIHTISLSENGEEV
Procedure, shortened: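 Tissue in Krebs equilibrated 1 h at 1 g, then given a single (−)-noradrenaline dose. Washed 1 h in Ca2+-free Krebs with 0.1 mM EDTA, with agonist reapplied until no contraction (internal Ca2+ stores depleted). Antagonist 10 nM for 30 min, then Ca2+ 1.8 mM added. Result is % decrease versus IRT without any agent; mean ± SE, 4–7 experiments.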

[2] = biological target: T2, Alpha-1D adrenergic receptor (Homo sapiens, UniProt P25100); assay: Displacement of [3H]prazosin from human cloned alpha1D adrenoceptor expressed in CHO cell membranes after 30 mins by liquid scintillation counter
T2 sequence (P25100 whole entry): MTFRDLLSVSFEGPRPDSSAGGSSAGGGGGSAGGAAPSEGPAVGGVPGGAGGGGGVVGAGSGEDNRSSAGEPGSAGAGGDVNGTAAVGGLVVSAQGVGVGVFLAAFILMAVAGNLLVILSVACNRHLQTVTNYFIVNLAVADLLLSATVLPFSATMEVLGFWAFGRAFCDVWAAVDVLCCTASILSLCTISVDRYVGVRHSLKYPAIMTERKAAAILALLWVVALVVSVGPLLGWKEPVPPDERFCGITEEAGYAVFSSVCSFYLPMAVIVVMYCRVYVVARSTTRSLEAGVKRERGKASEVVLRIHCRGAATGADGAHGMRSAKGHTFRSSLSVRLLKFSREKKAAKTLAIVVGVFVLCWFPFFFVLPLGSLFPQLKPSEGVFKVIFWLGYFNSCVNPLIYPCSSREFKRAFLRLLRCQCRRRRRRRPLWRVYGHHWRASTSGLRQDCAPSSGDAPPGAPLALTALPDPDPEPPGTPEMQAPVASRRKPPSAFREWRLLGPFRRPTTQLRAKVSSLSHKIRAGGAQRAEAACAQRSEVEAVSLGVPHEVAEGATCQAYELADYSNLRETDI

[3] = biological target: T3, Alpha-1A adrenergic receptor (Rattus norvegicus, UniProt P43140); assay: Antagonist activity at alpha1A adrenoceptor in Sprague-Dawley rat prostatic vas deferens assessed as inhibition of noradrenaline-induced contractions after 30 mins; assay type: functional, tissue-based; settings: read-out: pA2 (converted)
T3 sequence (P43140 whole entry): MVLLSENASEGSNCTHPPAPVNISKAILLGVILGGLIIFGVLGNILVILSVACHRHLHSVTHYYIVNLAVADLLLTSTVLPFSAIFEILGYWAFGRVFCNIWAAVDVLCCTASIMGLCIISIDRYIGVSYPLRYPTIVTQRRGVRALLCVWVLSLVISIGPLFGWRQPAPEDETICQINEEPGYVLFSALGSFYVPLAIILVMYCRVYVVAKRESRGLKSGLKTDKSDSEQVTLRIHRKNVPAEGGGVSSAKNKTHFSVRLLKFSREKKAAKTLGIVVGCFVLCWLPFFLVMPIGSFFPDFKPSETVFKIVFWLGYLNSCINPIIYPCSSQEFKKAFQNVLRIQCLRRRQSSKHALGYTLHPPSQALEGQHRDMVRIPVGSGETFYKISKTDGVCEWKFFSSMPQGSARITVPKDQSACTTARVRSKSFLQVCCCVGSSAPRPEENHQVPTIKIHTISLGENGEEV

[4] = biological target: T3, Alpha-1A adrenergic receptor; assay: Antagonist activity at alpha1A adrenoceptor in Sprague-Dawley rat prostate assessed as inhibition of noradrenaline-induced contractions after 30 mins; assay type: functional, tissue-based, Prostate gland; settings: read-out: pA2 (converted)
Procedure, shortened: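 Rat (200–250 g) prostatic strips, 8–10 mm × 1–2 mm, held at 2 g resting tension in modified Krebs (NaCl 118.0, KCl 4.7, CaCl2 2.5, MgSO4 1.18, NaHCO3 25.0, KH2PO4 1.18, glucose 5.5 mM).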

[5] = biological target: T4, Alpha-1A adrenergic receptor (Homo sapiens, UniProt P35348); assay: Displacement of [3H]prazosin from human cloned alpha1A adrenoceptor expressed in CHO cell membranes after 30 mins by liquid scintillation counter
T4 sequence (P35348 whole entry): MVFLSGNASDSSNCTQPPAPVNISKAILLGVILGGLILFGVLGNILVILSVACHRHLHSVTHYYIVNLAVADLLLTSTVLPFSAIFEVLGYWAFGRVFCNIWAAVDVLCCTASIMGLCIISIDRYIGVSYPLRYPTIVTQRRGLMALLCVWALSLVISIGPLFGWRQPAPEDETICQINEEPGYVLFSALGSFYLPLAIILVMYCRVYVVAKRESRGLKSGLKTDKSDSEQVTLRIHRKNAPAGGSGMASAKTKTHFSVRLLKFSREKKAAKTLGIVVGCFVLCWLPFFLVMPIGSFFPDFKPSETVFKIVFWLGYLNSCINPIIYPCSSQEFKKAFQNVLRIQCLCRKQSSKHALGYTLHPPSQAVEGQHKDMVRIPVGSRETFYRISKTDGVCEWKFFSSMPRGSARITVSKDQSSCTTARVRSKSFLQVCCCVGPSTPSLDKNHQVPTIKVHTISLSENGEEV
Procedure, shortened: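 Membranes incubated 30 min at 25 °C with 0.5 nM [3H]-prazosin ± compound (0.3–1000 nM) in 50 mM buffer, pH 7.7, containing pargyline and 0.1% ascorbic acid. Unlabelled prazosin defined nonspecific binding. GF/B filtration, scintillation counting.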

SMILES | inhibition [1] [%] | Ki [2] [nM] | Kb [3] [nM] | Kb [4] [nM] | Ki [5] [nM]
COc1cccc(OC)c1OCCNC[C@H]1COc2cccc(Cl)c2O1.Cl | 80 | 0.708 | 0.275 | 0.912 | 0.891
COc1cccc(OC)c1OCCNC[C@H]1COc2cccc(F)c2O1.Cl | 100 | 0.49 | 28.8 | 1.2 | 0.646

Now from value to compound:

inhibition [1] [%] | Ki [2] [nM] | Kb [3] [nM] | Kb [4] [nM] | Ki [5] [nM] | SMILES
60 | 0.372 | 1.7 | 2.82 | 0.912 | COc1cccc(OC)c1OCCNC[C@H]1COc2cccc(OC)c2O1.Cl
100 | 8.91 | 166 | 50.1 | 2.19 | COc1cccc(OC)c1OCCNC[C@H]1COc2cccc(O)c2O1.Cl
79 | 79.4 | 53.7 | 39.8 | 24 | COc1cccc(OC)c1OCCNC[C@H]1COc2c(OC)cccc2O1.Cl

Reference: ChEMBL document CHEMBL2150980 (Eur J Med Chem, 2012)
